Screening data (PubChem BioAssay)
PG9 Ab binder = binders of HIV-1 gp120 antibody PG9, primary screen, biochemical, TR-FRET; HIV-1 gp120 / PG9 antibody interaction; TR-FRET gp120-PG9 antibody binding; inhibition, % at 6.7 µM; hit rate 0.43% among 360,000; AID 624416, 2012; in the data active = inhibition above about 8.5%
MT1-MMP act inh = blockers of MT1-MMP proenzyme processing, primary screen, HT1080 RFP-PRO-GFP cells, GFP/RFP fluorescence. GFP/RFP ratio change, % at 20 µM. Matrix metalloproteinase-14 (Homo sapiens), P50281. GFP/RFP ratio fluorescence, overnight; percent of plate control window, DMSO zero. hit rate 0.061% among 360,000;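 active = GFP/RFP ratio change of at least 30% with cell ATP level not reduced by more than half and red fluorescence within 50% of control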
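Material: RFP-PRO-GFP reporter HT1080 cells. Dosing: single-point 20 µM compound, 1% DMSO. Controls: DMSO and RFP-L50D-GFP cell wells. Timing: cells overnight before dosing, compound overnight, 37 °C, 5% CO2. Measure: GFP/RFP fluorescence ratio.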
NR2E3 ag-1 = inhibitors of NR2E3-RetCOR corepressor binding, primary screen, NR2E3 agonist project, biochemical, TR-FRET, GST-NR2E3, biotin-RetCOR. hit rate 0.12% among 320,000. Photoreceptor-specific nuclear receptor (Homo sapiens), Q9Y5X4. AID 2300, 2010. 1536-well. inhibition of corepressor binding, % at 4.78 µM;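 active = percent inhibition above the cutoff of mean plus 3 SD of all tested compounds, set per screening campaign, cut at about 20% in these data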;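 also: 0% = DMSO wells and 100% = biotin wells as full block of FRET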
Target sequence (Q9Y5X4 whole entry, looked up): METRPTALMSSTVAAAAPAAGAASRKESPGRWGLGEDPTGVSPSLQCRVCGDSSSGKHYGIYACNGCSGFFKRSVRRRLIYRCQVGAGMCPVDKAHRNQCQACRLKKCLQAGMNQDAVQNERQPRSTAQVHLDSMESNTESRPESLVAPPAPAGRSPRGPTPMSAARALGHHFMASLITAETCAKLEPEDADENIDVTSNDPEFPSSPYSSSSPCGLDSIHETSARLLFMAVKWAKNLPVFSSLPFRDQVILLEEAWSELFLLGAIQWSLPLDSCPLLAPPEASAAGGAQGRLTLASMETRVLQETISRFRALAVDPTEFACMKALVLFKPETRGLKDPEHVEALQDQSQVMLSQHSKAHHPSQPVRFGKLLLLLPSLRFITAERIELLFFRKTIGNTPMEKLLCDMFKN
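System: GST-NR2E3 and biotin-RetCOR proteins; probe or stimulus: 7 nM biotin-RetCOR; doses: compound at 4.8 µM, single dose; schedule: Compound–protein incubation for 5 h at 4 °C; detection: time-resolved FRET; read-out: percent inhibition; controls: biotin wells as high control, 0.6% DMSO wells as low control; format: 1536-well plates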
NR2E3 ag-2 = NR2E3 agonists in two-hybrid cells, primary screen, cell-based, luminescence, CHO-S, Gal4-NCOR/VP16-NR2E3. luciferase. hit rate 0.35% among 360,000. inhibition of corepressor binding, % at 3.98 µM. AID 602229, 2012. Photoreceptor-specific nuclear receptor (Homo sapiens), Q9Y5X4;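 active = inhibition above the mean of all tested compounds plus 3 SD, cut at about 70% in these data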;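 also: 0% = DMSO with NR2E3 transfected cells and 100% = cells lacking NR2E3 construct; higher means lower luciferase signal from less NR2E3 corepressor binding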
SKN-1 inh = suppressors of acrylamide-induced Pgst-4::GFP reporter in worms, primary screen, SKN-1 inhibitor project, whole organism, uHTS, GFP/RFP fluorescence ratio, strain VP596; inhibition, % at 21.8 µM; AID 624304, 2012; C. elegans VP596 Pgst-4::GFP/RFP ratio, 24 h; hit rate 0.49% among 360,000;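 active = interference check ratio from 0.5 to 1.5 plus GFP to RFP signal ratio inhibition reaching or exceeding a fixed threshold, cut at about 30% in these data, passing the limit was not always enough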
Rev-erbA mod = modulators of Rev-erb alpha DNA binding, primary screen, biochemical, FITC-DNA, fluorescence polarization, uHTS | Nuclear receptor subfamily 1 group D member 1 (Homo sapiens), P20393 | Rev-erbα–FITC-DNA binding, 90 min | activity, % at 10 µM | hit rate 0.79% among 370,000 | AID 1259318, 2017;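 active = activity above about 14%, limit read from the data; passing the limit was not always enough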;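 also: 0% = DMSO wells with 35 nM protein and 100% = DMSO wells with 750 nM protein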
NR2E3 ag confirm = NR2E3 agonist confirmation in cells, cell-based, luminescence, CHO-S two-hybrid; inhibition, % at 3.98 µM; AID 624378, 2012; CHO-S mammalian two-hybrid NR2E3-NCOR, luciferase luminescence; shares compounds with NR2E3 ag-2; hit rate 51% among 2,300;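 active = average inhibition above a cutoff equal to the mean inhibition of all tested compounds plus one SD, cut at about 70% in these data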;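 also: 0% = DMSO in NR2E3 cells and 100% = DMSO in cells lacking NR2E3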
VP16 counter = GAL4-VP16 reporter modulators, confirmation, counter-screen for NR2E3 agonist project, cell-based, luminescence, CHO-S, high throughput; CHO-S GAL4-VP16 luciferase reporter; hit rate 29% among 2,300; AID 624379, 2012; inhibition, % at 3.98 µM; shares compounds with NR2E3 ag-2;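 active = mean inhibition above a cutoff equal to the average over all tested compounds plus one standard deviation, cut at about 70% in these data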;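 also: luciferase from a UAS reporter driven by GAL4-VP16 transactivation; 0% = DMSO with VP16-transfected cells and 100% = DMSO with cells lacking VP16; higher means less reporter light so more repression of VP16 activity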
Starred values were filed as active, the others as inactive; nt = no result given. An excerpt weighted towards active compounds, which were near 1.9% of everything screened.

SMILES	PG9 Ab binder	MT1-MMP act inh	NR2E3 ag-1	NR2E3 ag-2	SKN-1 inh	Rev-erbA mod	NR2E3 ag confirm	VP16 counter
COc1ccc(OCCSc2nc(N)cc(N)n2)cc1	-2	10	1	-100	33	2	nt	nt
O=C(c1[nH]c(C(F)(F)F)nc1-c1ccccc1)N1CCN(c2ccc(C(F)(F)F)cn2)CC1	2	0	nt	-10	14	-5	nt	nt
Cc1cccc(/C=N/Nc2cc(N3CCOCC3)nc(N3CCOCC3)n2)c1	-1	-1	2	61	-12	3	75*	36
CC(C)Cn1c(N)c(C(=O)CSc2ccc3c(c2)OCCO3)c(=O)n(C)c1=O	2	-17	-5	59	-7	-2	92*	85*
O=Nc1ccccn1	-1	nt	nt	nt	nt	-1	nt	nt
Cc1ccc(NS(=O)(=O)c2ccc(C(=O)N3CCN(S(=O)(=O)c4ccccc4)CC3)cc2)cc1	-1	2	2	62	6	1	47	22
COc1ccccc1NC(=S)NC(C)=O	-1	4	-2	-12	5	1	nt	nt
O=C(c1cc(COc2cccc(C(F)(F)F)c2)on1)N1CCC(c2ccncc2)CC1	0	13	1	101*	5	3	98*	80*
Cc1ccc(NC(=O)NC2CC(=O)N(c3ccc4c(c3)OCCO4)C2)cc1 (stereo unspecified)	-1	-2	2	12	-6	-2	nt	nt
COn1c2c(c3c4no[n+]([O-])c4ccc31)CCCC2	-3	-4	5	-6	5	-4	nt	nt
CCOc1ccc(-c2nc(CSCC(=O)NCC3CCCO3)c(C)o2)cc1 (stereo unspecified)	0	-4	1	104*	-7	3	92*	87*
CCOc1ccc(CCNC(=O)COC(=O)Cc2ccc(F)cc2)cc1OCC	2	5	2	59	-17	9	22	13
CCCCCCCCN1C(=O)[C@@H](CC(=O)N2CCN(C(=O)C3CC3)CC2)C[C@@]2(C(=O)OC)C1=C[C@H](C1CCCC1)O[C@@H]2C	0	nt	nt	nt	nt	5	nt	nt
O=C(OCCN1C(=O)c2ccccc2C1=O)c1ccc(S(=O)(=O)N2CCCCCC2)cc1	1	-2	-2	-14	-43	3	nt	nt
COc1ccc(CCNc2nc(C)nc3c2oc2ccccc23)cc1OC	0	-4	1	73*	-14	-1	90*	73*
COc1cnc(-c2ccccn2)nc1Oc1ccc(Cl)c2ccccc12	-1	-2	0	64	5	-2	11	35
Cc1sc2ncnc(NC3CCN(Cc4ccccc4)CC3)c2c1C	0	-6	-7	75*	2	0	95*	80*
c1ccc(CSc2ncccc2-c2nc3ccccc3[nH]2)cc1	nt	nt	nt	nt	nt	3	nt	nt
COC(=O)c1c(C(=O)OC)c2ccccn2c1C(=O)c1ccccc1	0	2	2	-35	32	-3	nt	nt
CN=C1NC(=O)/C(=C\c2cc(C)n(-c3ccccc3F)c2C)S1	nt	nt	nt	nt	nt	7	nt	nt
COC(=O)[C@]12C[C@H](CC(=O)N3CCSCC3)C(=O)N(Cc3ccc4c(c3)OCO4)C1=C[C@H](C(C)(C)C)O[C@@H]2C	0	nt	nt	nt	nt	9	nt	nt
Cc1cc(N2CCN(CC(C)(C)O)C[C@@H]2C)ccc1N1CCN(CC(C)(C)O)[C@@H](C)C1	0	nt	nt	nt	nt	2	nt	nt
O=C(CSc1nnc(Cc2ccccc2)o1)c1ccc(F)cc1	-1	5	0	-7	-4	2	nt	nt
C[C@]12CCC(=O)C=C1CCC1C2C(=O)C[C@@]2(C)C1CC[C@]2(O)C(=O)CO (stereo partly specified)	nt	nt	nt	nt	nt	-5	nt	nt
C[C@H]1NS(=O)(=O)c2cccc(Cl)c2O[C@@H]1c1ccccc1	1	nt	nt	nt	nt	1	nt	nt
SMILES	PG9 Ab binder	MT1-MMP act inh	NR2E3 ag-1	NR2E3 ag-2	SKN-1 inh	Rev-erbA mod	NR2E3 ag confirm	VP16 counter
COc1ccc([C@@H]2C[C@H]3[C@@H](CN2S(=O)(=O)c2ccccc2)C(=O)C[C@@H](c2cccc(Cl)c2)N3S(=O)(=O)c2ccc(C)cc2)cc1	nt	1	nt	62	7	nt	72*	55
CCn1c(SCC(=O)Nc2ccc(C(=O)OC)cc2)nnc1-c1cccc(Cl)c1	nt	nt	nt	nt	nt	-1	nt	nt
COCc1nnc(NC(=O)c2ccc(S(=O)(=O)N(CC(C)C)CC(C)C)cc2)o1	-2	0	-1	77*	-1	12	89*	28
C[C@H]1c2cccc(O)c2C(O)=C2C(=O)C3(O)C(O)=C(C(N)=O)C(=O)[C@@H](N(C)C)[C@@H]3[C@@H](O)[C@@H]21 (stereo partly specified)	-2	-6	-2	-9	1	-8	nt	nt
Cc1[nH]n2c(=O)cc(-c3ccc([N+](=O)[O-])cc3)nc2c1-c1ccccc1	-3	9	-1	97*	-11	-3	99*	58
CSc1nc2ccc(NS(=O)(=O)c3ccc4c(c3)OCCO4)cc2s1	0	0	2	76*	-5	-4	91*	82*
Cc1nc(NC(C)c2ccccc2)c2oc3ccccc3c2n1 (stereo unspecified)	0	-7	0	62	8	0	81*	66
Cc1cc(NC(=O)CSc2nnc(-c3ccccc3)o2)no1	0	5	2	-54	-6	-6	nt	nt
O=C(CCNS(=O)(=O)c1ccc(OC(F)(F)F)cc1)N1CCN(C/C=C/c2ccccc2)CC1	-1	1	3	55	-4	-1	56	45
Cc1ccc(CNC(=O)Cn2nnc(C(=O)Nc3ccc(Br)cc3)c2N)cc1	0	-2	3	17	15	-7	nt	nt
CN1NC(=O)c2ccccc2NC1=S	1	nt	nt	nt	nt	1	nt	nt
CC(=NNC(=S)Nc1ccccc1Cl)c1ccccn1	1	10	nt	86*	28	-2	-38	-17
CCOC(=O)c1cnc(-n2nc(C)cc2C)nc1NC1CCCCC1	-2	-12	-1	93*	-10	-1	91*	66
C[C@@H](O)[C@H]1C(=O)N2C(C(=O)O)=C(SC3Cn4cnc[n+]4C3)[C@H](C)[C@H]12 (stereo partly specified)	nt	nt	nt	nt	nt	-3	nt	nt
COc1cc(OC)cc(C(=O)NCC2CCN(C(=O)C(=O)c3cccs3)CC2)c1	-1	nt	nt	nt	nt	-2	nt	nt
CN1c2ccc(-c3cccc(F)c3)cc2[C@H]2[C@H](CCN2S(=O)(=O)c2cccc(F)c2)[C@H]1CO	nt	nt	nt	nt	nt	1	nt	nt
